The list is not random: actives were taken first. Their share in the collection is about 0.79%.
Redox H2O2 prof: compounds producing H2O2 with reducing agent – biochemical, NIH compound library profiling, artefact control for MLSCN library redox annotation, primary screen; activation, % at 10 µM; 0.03% of 200,000 active; DTT-dependent redox cycling H2O2, phenol red/HRP absorbance; 100% = 100 µM peroxide control, 0% = buffer;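 active = activation of at least 50% relative to the plate's high and low controls in the primary single-dose screen; inactive = activation below 50%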;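 also: compound incubated with DTT at 0.8 mM final as the reducing agent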
TNAP inh no acc: TNAP (human) inhibition, acceptor-free conditions; P05186; purified TNAP, CDP-star luminescence, 30 min; inhibition, % at 20 µM; 0.26% of 200,000 active;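 active = tissue-nonspecific alkaline phosphatase inhibition above about 50% at 20 µM in the single-dose screen, limit read from the data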;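 also: 0% = DMSO negative control and 100% = EDTA positive control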
Target sequence (P05186 whole entry, looked up): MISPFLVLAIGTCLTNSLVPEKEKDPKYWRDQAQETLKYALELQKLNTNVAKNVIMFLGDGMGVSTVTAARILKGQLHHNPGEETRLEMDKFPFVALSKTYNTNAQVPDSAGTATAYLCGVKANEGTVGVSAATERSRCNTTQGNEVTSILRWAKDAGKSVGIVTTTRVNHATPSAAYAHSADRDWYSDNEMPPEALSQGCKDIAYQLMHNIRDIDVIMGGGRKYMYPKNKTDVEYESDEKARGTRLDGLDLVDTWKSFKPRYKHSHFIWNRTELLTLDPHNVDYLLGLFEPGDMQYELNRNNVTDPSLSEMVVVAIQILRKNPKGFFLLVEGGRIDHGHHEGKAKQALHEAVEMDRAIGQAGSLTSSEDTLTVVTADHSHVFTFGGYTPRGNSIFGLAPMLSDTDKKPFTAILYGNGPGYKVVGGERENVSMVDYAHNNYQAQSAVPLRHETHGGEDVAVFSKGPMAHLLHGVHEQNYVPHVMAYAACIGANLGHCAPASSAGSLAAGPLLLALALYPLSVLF
G6PDH CS: L. mesenteroides G6PDH inhibition counter-screen; inhibition, % at 5 µM; 0.12% of 200,000 active; Purified L. mesenteroides G6PDH, diaphorase/resazurin coupled fluorescence, 45 min; in the data active = inhibition above about 50%
TNAP act hiacc: TNAP (human) activation, high acceptor | P05186 | purified TNAP, CDP-star luminescence, 1 M DEA, 30 min; active compounds read high; 0 = EDTA background, 1 = DMSO-only activity | AID 1136 | 200,000 tested, under 10 active | activation factor at 20 µM;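 active = activation factor at least 2 at 20 µM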
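Assay system: human TNAP; Input: enzyme diluted 1/800 final; Reagent: CDP-star luminogenic substrate at 100 µM final; Timing: 30 min, room temperature; Signal: luminescence; Evaluation: TNAP activation factor scaled between EDTA and DMSO control wells.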
TNAP inh hiacc: blocks human TNAP under high phosphate acceptor concentration | AID 1135 | P05186 | inhibition, % at 20 µM | 0.03% of 200,000 active | purified TNAP, CDP-star luminescence, 1 M DEA;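 active = over 50% inhibition of tissue-nonspecific alkaline phosphatase at 20 µM in the single-dose screen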;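 also: plate controls were DMSO wells for no effect and EDTA-quenched wells as full inhibition for full effect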
p97 inhibitor: inhibitors of human p97 ATPase. P55072. recombinant p97 ATPase, Kinase-Glo ATP luminescence, 3 h. inhibition, % at 8 µM. 0.42% of 220,000 active. AID 1481; in the data active = inhibition above about 15%;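 also: 0% = DMSO vehicle and 100% = wells lacking enzyme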
Numbers without * were called inactive; i = inactive; nt = no result shown.

SMILES	Redox H2O2 prof	TNAP inh no acc	G6PDH CS	TNAP act hiacc	TNAP inh hiacc	p97 inhibitor
COc1ccc(-c2nc(SCc3ccccc3)n(S(C)(=O)=O)n2)cc1	-3.9	61.9*	13.0	1	1.2	3.6
COc1ccc(Nc2ccc(Nc3ccc(OC)cc3)nn2)cc1	0.1	-9.1	-16.3	1	-0.1	-1.5
c1ccc(-c2nc(CSc3n[nH]c(-c4cccs4)n3)cs2)cc1	-4.2	60.1*	-0.1	1.1	-5.1	-1.2
Cc1nc(-c2ccccc2)cc(=O)[nH]1	1.7	-12.8	3.7	1.1	-6.1	0.8
CC(C)[C@@H]1NC(=O)c2cc([N+](=O)[O-])cc(I)c2NCC[C@@H](C(N)=O)NC(=O)[C@H](CO)NC1=O	0.6	-9.3	8.8	1	-2.8	18.0*
COc1ccc(C2=C(C=C(C#N)C#N)C(c3ccccc3C)c3ccccc3O2)cc1OC (stereo not drawn)	0.3	22.5	-7.0	1	4.9	0.7
COc1cc(-c2nc(-c3ccc(Br)o3)no2)cc(OC)c1OC	-1.0	-14.7	0.2	1.1	-9.3	19.0*
COc1ccc(Cl)cc1NC(=O)CN1CCC(n2nnc3cc(C)ccc32)CC1	-0.2	i	5.3	2.7*	-173.4	-11.8
COc1cc(CN2CCN(Cc3ccc(SC)cc3)CC2)cc(OC)c1O	-1.1	-11.7	57.7*	1	-4.6	4.9
COc1ccc(OC)c(/C=N/NC(=O)CCc2ccc(O)c(O)c2)c1	0.2	61.6*	23.9	0.9	13.8	7.1
CCn1c(/C=C/Nc2ccccc2)[n+](CC)c2cc(Cl)c(Cl)cc21	-0.4	25.0	-18.5	1	-0.5	-4.8
COc1ccc(Cc2n[nH]c(=S)n2Cc2ccccc2)cc1Cl	-0.6	-57.8	18.4	1	-0.1	1.1
Clc1ccccc1-c1nc(-c2ccccc2)n[nH]1	2.2	90.8*	0.2	1	3.4	1.0
C/C(=N\NC(=O)c1ccccc1)c1cc2cc([N+](=O)[O-])ccc2oc1=O	0.5	19.3	-15.3	0.4	58.5*	8.9
Oc1c(CN2CCOCC2)ccc2ccccc12	-0.3	-12.8	60.0*	1.1	-6.6	7.4
CC(C)C(=O)NC(c1cccs1)c1cc([N+](=O)[O-])c2cccnc2c1O (stereo not drawn)	-0.2	11.6	13.0	0.8	20.3	3.3
Fc1ccc(-c2nn(-c3ccccc3)cc2CNCc2ccccc2)cc1	0.3	-9.0	10.4	1.1	-8.3	-1.3
Cc1nonc1N1CCN(Cc2cn[nH]c2-c2ccc(F)cc2F)CC1	-1.4	59.5*	11.1	1	3.3	2.3
CN(C)CC(C)(C)CNS(=O)(=O)c1ccc(Cl)c(Cl)c1	-0.9	-3.5	1.8	1.1	-6.7	-4.7
CCS(=O)(=O)n1nc(-c2ccc(Cl)cc2)nc1SCc1ccccc1	1.9	61.9*	-0.1	1	-3.2	1.4
CCOC(=O)c1cc(NC(=O)Nc2nc3ccccc3s2)c(C)nc1C	-0.2	58.0*	-17.1	1	3.0	-4.1
COc1ccc(/C=C/C(=O)OCn2c(SC)nnc(C)c2=O)cc1OC	-0.4	-5.3	6.3	1	-0.4	0.9
Cc1ccc(-n2c(O)c(C=NCc3ccccn3)c3ccccc3c2=O)cc1	-0.2	-51.2	4.3	1.1	-6.0	4.0
Cc1ccc(C(NC(=O)C(C)C)c2cc([N+](=O)[O-])c3cccnc3c2O)cc1 (stereo not drawn)	-0.3	4.7	52.9*	0.8	16.6	9.0
CN=c1scc(-c2ccc(F)cc2)n1/N=C/c1ccc(O)c(O)c1	-0.5	69.7*	17.8	0.8	18.7	5.0
SMILES	Redox H2O2 prof	TNAP inh no acc	G6PDH CS	TNAP act hiacc	TNAP inh hiacc	p97 inhibitor
COc1ccc(Nc2ccc(OC)cc2)cc1	nt	nt	nt	nt	nt	14.7*
O=c1cccccc1NCc1ccccc1	0.0	-7.9	13.4	0.9	11.9	3.7
CC1CCc2nc(N)c(C#N)c(-c3ccncc3)c2C1 (stereo not drawn)	1.1	-2.6	7.2	1	-0.5	4.6
CC(C)(C)c1csc(N(CCC#N)CCC#N)n1	0.3	-5.7	10.0	1	-1.2	-3.7
COc1ccc(Cl)cc1NC(=O)COC(C)=O	-1.5	-15.0	4.5	1	-0.9	5.1
COc1ccc(-c2[nH]ncc2CN(CCO)Cc2cccs2)c(F)c1	-1.1	69.4*	19.8	1.1	-5.7	2.1
Cc1ccccc1NC(=O)CN1C(=O)COc2ccc(Cl)cc21	-0.8	-15.7	-2.4	1.1	-11.4	15.0*
CN1/C(=C\C=C2/SC(=S)N(CC(=O)O)C2=O)C(C)(C)c2ccccc21	-1.6	52.1*	15.2	0.5	50.1*	-1.7
COc1cc(CN2CCN(S(=O)(=O)c3ccc(NC(C)=O)cc3)CC2)cc(OC)c1O	-0.3	-3.0	51.5*	1.1	-8.5	-1.5
CN=c1scc(-c2ccc([N+](=O)[O-])cc2)n1/N=C/c1ccco1	-0.1	3.7	0.9	0.9	11.5	4.4
O=C(CN(C(=O)Cn1nnc(-c2cccs2)n1)c1ccc2c(c1)OCCO2)NCC1CCCO1 (stereo not drawn)	3.0	-5.6	-15.8	1.1	-7.5	3.7
COc1ccc(-c2[nH]nc3oc(=O)cc(C)c23)cc1	-0.1	90.0*	4.5	0.9	8.1	-4.1
COc1ccc(-c2[nH]ncc2CN(C)C(C)c2ccncn2)c(F)c1 (stereo not drawn)	0.6	63.0*	14.3	1.1	-5.1	1.8
Nc1ncnc2nc(SCC(=O)N3CCN(c4ccccc4)CC3)[nH]c12	2.8	62.5*	-9.7	1	1.0	0.4
CCC(C)NC(=O)Cc1c(OC)ccc2cc(Br)ccc12 (stereo not drawn)	0.3	-6.4	19.3	1	-0.9	-0.6
CC1=NN(c2ccc(N)cc2)C(=O)C1	0.3	-24.5	1.4	1	-3.6	11.4
Cc1ccc(C2C(C#N)=C(N)SC(N)=C2C#N)o1	2.7	-9.9	21.1	1	-2.8	15.3*
CC(C)(C)c1nc2ccccc2c2nnc(SCC(=O)Nc3nc4ccccc4s3)n12	-6.5	4.1	2.1	0.5	51.5*	0.5
CCCc1nn(-c2cc(Cl)ccc2OC)c2c1C(=O)CC(C)(C)C2	-1.1	-4.4	1.5	1	-3.4	-3.2
CCOC(=O)Cn1nc(C(F)F)c(Br)c1C	-1.2	-9.8	0.9	1	-4.5	5.1
CN(CCc1ccccn1)C(=O)CCC1CCCN(C(=O)c2n[nH]c3c2CCCC3)C1 (stereo not drawn)	-2.4	70.0*	10.1	1	-4.4	-1.0
O=C(O)C1Nc2c(O)cc(Cl)c([N+](=O)[O-])c2C2C=CCC12 (stereo not drawn)	0.3	65.0*	11.6	0.7	31.3	54.4*
COc1ccc(C(=O)N2CCN(Cc3cn[nH]c3-c3ccc(OC)cc3F)CC2)cc1	-0.7	81.9*	11.8	1	-3.8	-0.9
COC(=O)c1cccc(-c2ccc(C(c3c(C)[nH][nH]c3=O)c3c(C)[nH][nH]c3=O)o2)c1	-0.2	-34.9	30.0	0.9	5.9	12.4
O=C(c1cccnc1)n1nc(-c2ccco2)nc1NCc1cccs1	-1.1	63.3*	4.5	1	-1.9	-1.6

Screening data (PubChem)
